Data reported in ChEMBL document CHEMBL1139437, “Design, synthesis, and preliminary pharmacological evaluation of 4-aminopiperidine derivatives as N-type calcium channel blockers active on pain and neuropathic pain” (J Med Chem, 2004).

Legend:
Mus musculus [1] = assay: Analgesic activity was evaluated in mouse hotplate test; expressed as licking latency after 15 min of treatment at a dose of 40 ug intracerebroventricularly; format: functional
Summary of the method: (§1)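 Male Swiss albino mice (23-30 g); icv injection of 5 μL (saline or H2O/DMSO 2:1) under brief anaesthesia. Paw-licking latency (s) on hot plate read before injection and every 15 min up to 60 min. Mice with pretest latency below 12 or over 18 s excluded; cutoff 45 s. Statistics against saline- or vehicle-treated controls.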

Mus musculus [2] = assay: Analgesic activity was evaluated in mouse hotplate test; expressed as licking latency after 30 min of treatment at a dose of 40 ug intracerebroventricularly; format: functional; summary of the method: as §1
Mus musculus [3] = species: Mus musculus; assay: Percentage analgesic efficacy when compared to morphine; format: functional; set-up: concentration or dose not given beside the values
Summary of the method: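 Male Swiss albino mice, hot-plate test, paw-licking latency; pretest 12–18 s required, cutoff 45 s. Icv injection of 5 μL under brief anaesthesia, in saline or H2O/DMSO 2:1, at maximal soluble dose. Latency read before and every 15 min after dosing. Efficacy = (peak latency − pretest) as % of the same value for morphine 10 μg/mouse icv; non-significant effects scored 0.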

Mus musculus [4] = assay: Analgesic activity was evaluated in mouse hotplate test; expressed as licking latency after 45 min of treatment at a dose of 40 ug intracerebroventricularly; format: functional; summary of the method: as §1
Rattus norvegicus [5] = assay: Antihyperalgesic activity was evaluated in rat (dx) paw pressure test after 30 min at a dose of 50 ug intracerebroventricularly
Rattus norvegicus [6] = assay: Antihyperalgesic activity was evaluated in rat (dx) paw pressure test after 45 min at a dose of 50 ug intracerebroventricularly
Rattus norvegicus [7] = assay: Antihyperalgesic activity was evaluated in rat (dx) paw pressure test after 60 min at a dose of 50 ug intracerebroventricularly
Rattus norvegicus [8] = assay: Antihyperalgesic activity was evaluated in rat (sn) paw pressure test after 30 min at a dose of 50 ug intracerebroventricularly
Rattus norvegicus [9] = assay: Antihyperalgesic activity was evaluated in rat (sn) paw pressure test after 45 min at a dose of 50 ug intracerebroventricularly
Rattus norvegicus [10] = assay: Antihyperalgesic activity was evaluated in rat (sn) paw pressure test after 60 min at a dose of 50 ug intracerebroventricularly
Mus musculus [11] = assay: Analgesic activity was evaluated in mouse hotplate test; expressed as licking latency after 15 min of treatment at a dose of 50 ug intracerebroventricularly; format: functional; summary of the method: as §1
Mus musculus [12] = assay: Analgesic activity was evaluated in mouse hotplate test; expressed as licking latency after 30 min of treatment at a dose of 50 ug intracerebroventricularly; format: functional; summary of the method: as §1
Mus musculus [13] = assay: Analgesic activity was evaluated in mouse hotplate test; expressed as licking latency after 45 min of treatment at a dose of 50 ug intracerebroventricularly; format: functional; summary of the method: as §1
[14] = target: Voltage-dependent N-type calcium channel subunit alpha-1B (Rattus norvegicus) (UniProt Q02294); assay: In vitro antagonism of N-type calcium channels expressed in PC12 cells was determined as the increase in intracellular calcium influx
Chain of Voltage-dependent N-type calcium channel subunit alpha-1B (Rattus norvegicus) (Q02294 whole entry, looked up): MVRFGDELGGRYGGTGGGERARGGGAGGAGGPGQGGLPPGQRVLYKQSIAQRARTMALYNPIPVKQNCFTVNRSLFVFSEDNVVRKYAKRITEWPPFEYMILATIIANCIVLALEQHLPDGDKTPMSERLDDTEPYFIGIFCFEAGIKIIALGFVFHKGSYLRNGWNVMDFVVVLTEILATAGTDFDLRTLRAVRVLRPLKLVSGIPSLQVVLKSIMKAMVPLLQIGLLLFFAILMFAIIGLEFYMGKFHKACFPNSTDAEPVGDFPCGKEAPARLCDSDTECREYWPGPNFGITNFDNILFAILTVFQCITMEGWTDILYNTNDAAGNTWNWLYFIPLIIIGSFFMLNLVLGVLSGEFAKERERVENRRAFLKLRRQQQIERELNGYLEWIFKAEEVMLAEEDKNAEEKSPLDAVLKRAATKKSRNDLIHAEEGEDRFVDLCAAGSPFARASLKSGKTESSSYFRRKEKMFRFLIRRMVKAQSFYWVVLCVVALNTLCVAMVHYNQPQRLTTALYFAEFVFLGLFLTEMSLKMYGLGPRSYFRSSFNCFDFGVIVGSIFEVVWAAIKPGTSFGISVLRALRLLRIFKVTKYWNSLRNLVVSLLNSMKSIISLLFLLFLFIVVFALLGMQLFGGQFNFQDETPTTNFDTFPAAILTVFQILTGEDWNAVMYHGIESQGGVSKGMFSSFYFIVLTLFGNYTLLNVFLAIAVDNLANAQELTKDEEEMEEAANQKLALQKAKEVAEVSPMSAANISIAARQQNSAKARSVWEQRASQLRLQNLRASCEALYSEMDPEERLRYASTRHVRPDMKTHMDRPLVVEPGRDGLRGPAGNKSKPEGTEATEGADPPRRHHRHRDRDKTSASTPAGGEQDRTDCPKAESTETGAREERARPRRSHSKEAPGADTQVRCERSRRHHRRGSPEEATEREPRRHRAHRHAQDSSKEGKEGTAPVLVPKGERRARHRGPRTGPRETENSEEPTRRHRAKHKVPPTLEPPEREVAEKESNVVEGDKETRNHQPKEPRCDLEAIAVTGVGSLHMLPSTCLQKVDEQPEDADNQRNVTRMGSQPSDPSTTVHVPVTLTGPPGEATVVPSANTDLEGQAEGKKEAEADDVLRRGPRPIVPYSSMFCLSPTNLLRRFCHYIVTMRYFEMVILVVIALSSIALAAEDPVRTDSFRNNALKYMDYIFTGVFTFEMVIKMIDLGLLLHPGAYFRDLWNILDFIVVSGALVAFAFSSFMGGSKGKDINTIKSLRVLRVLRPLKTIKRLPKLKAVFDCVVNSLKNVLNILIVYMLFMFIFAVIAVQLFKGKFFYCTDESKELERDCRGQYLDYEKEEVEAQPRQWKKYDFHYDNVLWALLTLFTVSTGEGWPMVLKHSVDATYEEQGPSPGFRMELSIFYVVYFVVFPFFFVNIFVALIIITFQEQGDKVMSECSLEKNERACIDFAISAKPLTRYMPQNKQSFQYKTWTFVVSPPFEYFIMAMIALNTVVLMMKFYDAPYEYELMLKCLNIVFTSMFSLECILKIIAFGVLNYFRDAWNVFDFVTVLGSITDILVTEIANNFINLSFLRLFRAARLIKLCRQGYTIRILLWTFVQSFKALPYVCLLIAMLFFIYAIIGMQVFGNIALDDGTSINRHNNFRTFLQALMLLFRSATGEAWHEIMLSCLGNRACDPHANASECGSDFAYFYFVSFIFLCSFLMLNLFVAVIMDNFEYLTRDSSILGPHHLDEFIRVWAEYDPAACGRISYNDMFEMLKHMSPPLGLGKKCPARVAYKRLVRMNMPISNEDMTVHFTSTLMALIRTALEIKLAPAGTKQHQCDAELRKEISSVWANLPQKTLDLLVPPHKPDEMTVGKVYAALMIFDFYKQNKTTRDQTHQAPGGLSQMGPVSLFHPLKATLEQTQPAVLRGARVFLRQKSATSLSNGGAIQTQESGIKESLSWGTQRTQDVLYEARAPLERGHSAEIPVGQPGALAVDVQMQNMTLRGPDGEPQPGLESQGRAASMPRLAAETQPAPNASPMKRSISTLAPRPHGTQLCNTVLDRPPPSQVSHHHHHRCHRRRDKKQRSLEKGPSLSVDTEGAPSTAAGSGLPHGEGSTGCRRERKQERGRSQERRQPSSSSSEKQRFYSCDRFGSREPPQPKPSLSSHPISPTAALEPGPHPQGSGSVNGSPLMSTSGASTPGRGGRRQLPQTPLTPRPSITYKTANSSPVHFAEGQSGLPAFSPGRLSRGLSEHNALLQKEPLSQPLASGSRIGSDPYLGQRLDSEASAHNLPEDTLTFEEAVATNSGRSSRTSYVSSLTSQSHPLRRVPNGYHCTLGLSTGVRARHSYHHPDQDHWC

[15] = target: Voltage-dependent N-type calcium channel subunit alpha-1B (Rattus norvegicus) (UniProt Q02294); assay: In vitro antagonism of N-type calcium channels expressed in PC12 cells was determined as the increase in intracellular calcium influx in the presence of 10 uM nifedipine
Mus musculus [16] = assay: Analgesic activity was evaluated in mouse hotplate test; expressed as licking latency after 30 min of treatment at a dose of 10 ug intracerebroventricularly; format: functional; summary of the method: as §1
Mus musculus [17] = assay: Analgesic activity was evaluated in mouse hotplate test; expressed as licking latency after 45 min of treatment at a dose of 10 ug intracerebroventricularly; format: functional; summary of the method: as §1
Mus musculus [18] = assay: Analgesic activity was evaluated in mouse hotplate test; expressed as licking latency after 15 min of treatment at a dose of 10 ug intracerebroventricularly; format: functional; summary of the method: as §1
Mus musculus [19] = assay: Analgesic activity was evaluated in mouse hotplate test; expressed as licking latency after 30 min of treatment at a dose of 20 ug intracerebroventricularly; format: functional; summary of the method: as §1
Mus musculus [20] = assay: Analgesic activity was evaluated in mouse hotplate test; expressed as licking latency after 45 min of treatment at a dose of 20 ug intracerebroventricularly; format: functional; summary of the method: as §1
Mus musculus [21] = assay: Analgesic activity was evaluated in mouse hotplate test; expressed as licking latency after 15 min of treatment at a dose of 20 ug intracerebroventricularly; format: functional; summary of the method: as §1
Mus musculus [22] = assay: Analgesic activity was evaluated in mouse hotplate test; expressed as licking latency after 30 min of treatment at a dose of 25 ug intracerebroventricularly; format: functional; summary of the method: as §1
Mus musculus [23] = assay: Analgesic activity was evaluated in mouse hotplate test; expressed as licking latency after 15 min of treatment at a dose of 25 ug intracerebroventricularly; format: functional; summary of the method: as §1
Mus musculus [24] = assay: Analgesic activity was evaluated in mouse hotplate test; expressed as licking latency after 45 min of treatment at a dose of 25 ug intracerebroventricularly; format: functional; summary of the method: as §1
Mus musculus [25] = assay: Analgesic activity was evaluated in mouse hotplate test; expressed as licking latency after 15 min of treatment at a dose of 30 ug intracerebroventricularly; format: functional; summary of the method: as §1
Mus musculus [26] = assay: Analgesic activity was evaluated in mouse hotplate test; expressed as licking latency after 30 min of treatment at a dose of 30 ug intracerebroventricularly; format: functional; summary of the method: as §1
Mus musculus [27] = assay: Analgesic activity was evaluated in mouse hotplate test; expressed as licking latency after 45 min of treatment at a dose of 30 ug intracerebroventricularly; format: functional; summary of the method: as §1
Rattus norvegicus [28] = assay: Antihyperalgesic activity was evaluated in rat (sn) paw pressure test after 30 min at a dose of 30 ug intracerebroventricularly
Rattus norvegicus [29] = assay: Antihyperalgesic activity was evaluated in rat (dx) paw pressure test after 30 min at a dose of 30 ug intracerebroventricularly
Rattus norvegicus [30] = assay: Antihyperalgesic activity was evaluated in rat (dx) paw pressure test after 45 min at a dose of 30 ug intracerebroventricularly
Rattus norvegicus [31] = assay: Antihyperalgesic activity was evaluated in rat (dx) paw pressure test after 60 min at a dose of 30 ug intracerebroventricularly
Rattus norvegicus [32] = assay: Antihyperalgesic activity was evaluated in rat (sn) paw pressure test after 45 min at a dose of 30 ug intracerebroventricularly
Rattus norvegicus [33] = assay: Antihyperalgesic activity was evaluated in rat (sn) paw pressure test after 60 min at a dose of 30 ug intracerebroventricularly
Mus musculus [34] = assay: Analgesic activity was evaluated in mouse hotplate test; expressed as licking latency after 30 min of treatment at a dose of 15 ug intracerebroventricularly; format: functional; summary of the method: as §1
Mus musculus [35] = assay: Analgesic activity was evaluated in mouse hotplate test; expressed as licking latency after 45 min of treatment at a dose of 15 ug intracerebroventricularly; format: functional; summary of the method: as §1
Mus musculus [36] = assay: Analgesic activity was evaluated in mouse hotplate test; expressed as licking latency after 15 min of treatment at a dose of 15 ug intracerebroventricularly; format: functional; summary of the method: as §1

Compound: CC(C)CC(N)C(=O)NC1CCN(C(=O)CCC(c2ccc(F)cc2)c2ccc(F)cc2)CC1.Cl (stereo unspecified)
- Latency (Mus musculus [1]): 23.2 s
- Latency (Mus musculus [2]): 22.6 s
- Efficacy (Mus musculus [3]): 71%
- Latency (Mus musculus [4]): 16.6 s
- Activity (Rattus norvegicus [5]): 62.5 g
- Activity (Rattus norvegicus [6]): 60.3 g
- Activity (Rattus norvegicus [7]): 55.8 g
- Activity (Rattus norvegicus [8]): 55.9 g
- Activity (Rattus norvegicus [9]): 61.3 g
- Activity (Rattus norvegicus [10]): 63.2 g

Compound: COc1ccc(C(C#N)(CCCN2CCC(NCCOc3ccccc3)CC2)C(C)C)cc1OC.O=C(O)C(=O)O (stereo unspecified)
- Efficacy (Mus musculus [3]): 61%
- Latency (Mus musculus [11]): 22.3 s
- Latency (Mus musculus [12]): 20.8 s
- Latency (Mus musculus [13]): 18.9 s
- Activity (Rattus norvegicus [5]): 61.7 g
- Activity (Rattus norvegicus [6]): 58.3 g
- Activity (Rattus norvegicus [7]): 54.8 g
- Activity (Rattus norvegicus [8]): 59.5 g
- Activity (Rattus norvegicus [9]): 64.7 g
- Activity (Rattus norvegicus [10]): 60.6 g
- IC50 [14]: 700 nM
- IC50 [15]: 400 nM

Compound: COc1ccc(CCNC2CCN(CCCC(C#N)(c3ccccc3)C(C)C)CC2)cc1OC.O=C(O)C(=O)O (stereo unspecified)
- Latency (Mus musculus [16]): 18.1 s
- Efficacy (Mus musculus [3]): 0%
- Latency (Mus musculus [17]): 17.5 s
- Latency (Mus musculus [18]): 16.6 s

Compound: O=C(CCC(c1ccc(F)cc1)c1ccc(F)cc1)NC1CCNCC1.O=C(O)C(=O)O
- Latency (Mus musculus [19]): 16.7 s
- Efficacy (Mus musculus [3]): 64%
- Latency (Mus musculus [20]): 17.1 s
- Latency (Mus musculus [21]): 21.8 s

Compound: CCCCN1CCC(NCCCC(C#N)(c2ccc(OC)c(OC)c2)C(C)C)CC1.Cl (stereo unspecified)
- Latency (Mus musculus [22]): 21.6 s
- Efficacy (Mus musculus [3]): 47%
- Latency (Mus musculus [23]): 20.5 s
- Latency (Mus musculus [24]): 19 s

Compound: COc1ccc(CCNC2CCN(CCCC(C#N)(c3ccc(OC)c(OC)c3)C(C)C)CC2)cc1OC.O=C(O)C(=O)O (stereo unspecified)
- Latency (Mus musculus [16]): 18.3 s
- Efficacy (Mus musculus [3]): 0%
- Latency (Mus musculus [17]): 17.6 s
- Latency (Mus musculus [18]): 17.2 s

Compound: CCCCNC1CCN(CCCC(C#N)(c2ccc(OC)c(OC)c2)C(C)C)CC1.Cl (stereo unspecified)
- Latency (Mus musculus [25]): 23.1 s
- Latency (Mus musculus [26]): 21.3 s
- Efficacy (Mus musculus [3]): 59%
- Latency (Mus musculus [27]): 18.7 s
- Activity (Rattus norvegicus [28]): 59.1 g
- Activity (Rattus norvegicus [29]): 47.3 g
- Activity (Rattus norvegicus [30]): 43.5 g
- Activity (Rattus norvegicus [31]): 38.6 g
- Activity (Rattus norvegicus [32]): 57.3 g
- Activity (Rattus norvegicus [33]): 59.2 g

Compound: COc1ccc(CCNC2CCN(C(=O)CCC(C#N)(c3ccc(OC)c(OC)c3)C(C)C)CC2)cc1OC.O=C(O)C(=O)O (stereo unspecified)
- Latency (Mus musculus [16]): 18.8 s
- Efficacy (Mus musculus [3]): 0%
- Latency (Mus musculus [17]): 17.3 s
- Latency (Mus musculus [18]): 16.5 s

Compound: COc1ccc(CCN2CCC(NCCCC(C#N)(c3ccc(OC)c(OC)c3)C(C)C)CC2)cc1OC.Cl (stereo unspecified)
- Latency (Mus musculus [34]): 18.3 s
- Efficacy (Mus musculus [3]): 0%
- Latency (Mus musculus [35]): 15.4 s
- Latency (Mus musculus [36]): 17.7 s
